Ba/F3 V617F tox: loss of viability in JAK2V617F-driven Ba/F3 cells; Ba/F3 EpoR-JAK2V617F viability, ATP luminescence; inhibition, % at 5.6 µM; hit rate 1.1% among 220,000;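 active = inhibition above the campaign mean plus 3 SD over all tested compounds, cut at about 24% in these data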;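 note: cytokine-independent growth of Ba/F3 cells driven by EpoR plus mutant JAK2; 0% = DMSO-treated cells and 100% = JAK inhibitor I control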
APP 5UTR inh: APP translation inhibition; SH-SY5Y APP 5'UTR-luciferase reporter, luminescence; inhibition, % at 2 µM; hit rate 0.82% among 190,000;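 active = inhibition above a set limit, derived from the sample mean plus 3 SD, cut at about 45% in these data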
bCat nuc transl: modulators of beta-catenin nuclear translocation; hit rate 0.3% among 190,000; nuclear translocation activity, % at 5 µM; HeLa beta-catenin nuclear translocation, immunofluorescence imaging;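 active = nuclear translocation activity above 50% at 5 µM, with a well cell count of 50 or more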;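 note: per-cell ratio of nuclear to cytoplasmic median beta-catenin stain intensity; plate controls were DMSO negative control for no effect and GSK-3 inhibitor IX positive control for full effect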
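Technique: fluorescence imaging of beta-catenin antibody stain plus DAPI / Material: human HeLa cell line / Incubation: compound treatment 24 h, 37°C, 5% CO2 / Read-out basis: % activation of per-cell nuclear versus cytoplasmic median beta-catenin signal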
MT stabilize HCS: microtubule stabilizers in HeLa cells. hit rate 0.83% among 200,000. HeLa tubulin immunostaining HCS, 24 h; share of cells brighter than vehicle mean+2SD. % tubulin-high responders, % at 10 µM;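 active = plate Z-score above 3 for both tubulin-high and condensed-nucleus cell shares, with cell loss under 80%, at 10 µM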;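 note: anti alpha tubulin signal scored within the nucleus-defined area of each cell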
IEC-6 tox: kills IEC-6 intestinal cells in KLF5 counter-screen. IEC-6 cytotoxicity, luminescence viability. inhibition, % at 5 µM. hit rate 0.78% among 290,000; in the data active = inhibition above about 22%;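 note: 0% = plate median of test compound wells and 100% = cytotoxic reference compound wells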
BaF3 parental: parental Ba/F3 viability inhibition as JAK2V617F counter-screen; hit rate 1.1% among 220,000; inhibition, % at 5.6 µM; CellTiter-Glo ATP luminescence;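 active = inhibition above a per-campaign cutoff, the mean inhibition of all tested compounds plus 3 SD, cut at about 27% in these data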;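 note: 0% = DMSO wells and 100% = JAK Inhibitor I control wells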
* hit, by the source's call. Shown are actives, neighbours in structure and some others; about 2.2% of the full set was active somewhere.

For Cc1cccc[n+]1CCCCCCCCCC[n+]1ccccc1C the results were Ba/F3 V617F tox 3, APP 5UTR inh -1, bCat nuc transl 0, MT stabilize HCS 2, IEC-6 tox 0 and BaF3 parental 16.
`CCN(CC)c1ccc(NC(=O)c2ccc(=O)[nH]c2)cc1S(=O)(=O)Nc1ccccc1OC` gave Ba/F3 V617F tox 0, APP 5UTR inh 8, bCat nuc transl 2, MT stabilize HCS 28*, IEC-6 tox 3 and BaF3 parental 5.
`Cc1cc(C)c(Cn2cnc(-c3ccc([N+](=O)[O-])cc3)c2)c(C)c1` gave Ba/F3 V617F tox 6, APP 5UTR inh 4, bCat nuc transl 0, MT stabilize HCS 3, IEC-6 tox 5 and BaF3 parental 2.
Screening Cc1ccccc1N/N=C/c1sc(=O)n(Cc2cccc(C(=O)O)c2)c1Cl returned Ba/F3 V617F tox -3, bCat nuc transl 0, IEC-6 tox -2 and BaF3 parental -2.
For Nc1nccc(-c2nn(-c3ccc(Cl)cc3)ccc2=O)n1 the results were Ba/F3 V617F tox -5, bCat nuc transl -2, IEC-6 tox 2 and BaF3 parental 0.
Screening COc1ccc(CCN2CCCn3c2nc2c3c(=O)n(C)c(=O)n2C)cc1OC returned IEC-6 tox 3.
Screening Cc1ccc(CNCC(O)(c2ccccc2)c2ccc(Cl)cc2)cc1 (stereo not given) returned Ba/F3 V617F tox 19, APP 5UTR inh 5, bCat nuc transl 3, MT stabilize HCS 2, IEC-6 tox 7 and BaF3 parental 29*.
`CCOC(=O)C1CCCN(C(=O)c2cc3ccc(OC)cc3[nH]2)C1` (stereo not given) gave IEC-6 tox 4.
CNc1ccccc1C(C)(C)c1cn(-c2ccc([N+](=O)[O-])cc2)nn1 was read as IEC-6 tox 1.
Screening COc1ccc(OC)c(NC(=O)Cn2c(=O)n(CC3CCCO3)c(=O)c3cc(OC)c(OC)cc32)c1 (stereo not given) returned IEC-6 tox 4.
`Cc1ccc(S(=O)(=O)N2c3ccccc3CC2C)cc1` (stereo not given) gave Ba/F3 V617F tox 7, APP 5UTR inh 10, bCat nuc transl 44, MT stabilize HCS 13*, IEC-6 tox 6 and BaF3 parental 10.
Screening COc1ccc(N/C=C/C(=O)c2sc(-c3ccccc3)nc2C)cc1 returned Ba/F3 V617F tox -3, APP 5UTR inh -4, MT stabilize HCS 52*, IEC-6 tox 3 and BaF3 parental 3.
Screening Cc1ccc(OCC(=O)Nc2ccc3c(c2)C(=O)NC3=O)cc1 returned IEC-6 tox -4.
`COc1ccc(/C=N\NC(=O)c2c(C)nc3ccc(Br)cn23)cc1` gave Ba/F3 V617F tox 73*, APP 5UTR inh 89*, bCat nuc transl 53*, MT stabilize HCS 20*, IEC-6 tox 47* and BaF3 parental 72*.
For CC(=O)N1c2ccccc2C(C)=CC1(C)C the results were Ba/F3 V617F tox -2, APP 5UTR inh -4, bCat nuc transl 0, IEC-6 tox -4 and BaF3 parental -6.
`CC(=O)N1/C(=C/c2ccc(N(C)C)cc2)C(=O)c2ccccc21` gave Ba/F3 V617F tox 2, APP 5UTR inh 81*, bCat nuc transl 2, MT stabilize HCS 20*, IEC-6 tox 21 and BaF3 parental -8.
Screening CCOC(=O)C1=C(N)n2c(s/c(=C/c3ccco3)c2=O)=C(C(=O)OC)C1c1ccco1 (stereo not given) returned Ba/F3 V617F tox -4, APP 5UTR inh -3, bCat nuc transl -4, MT stabilize HCS 46*, IEC-6 tox -5 and BaF3 parental 1.
Cc1cc(NC(=O)Cc2ccccc2)c2ccccc2n1 was read as Ba/F3 V617F tox 39*, APP 5UTR inh -6, bCat nuc transl 1, MT stabilize HCS 3, IEC-6 tox 11 and BaF3 parental 73*.
Screening N#CC1=C(N)NC(SCc2ccc(F)cc2)=C(C#N)C12CCCCC2 returned Ba/F3 V617F tox 0, APP 5UTR inh 11, MT stabilize HCS 47*, IEC-6 tox 9 and BaF3 parental 5.
Screening COc1cc(C2C(C#N)=C(N)Oc3cc(N(C)C)ccc32)cc2c1OCO2 (stereo not given) returned Ba/F3 V617F tox 4, APP 5UTR inh 97*, bCat nuc transl 80*, MT stabilize HCS 14*, IEC-6 tox 1 and BaF3 parental 12.
`O=C(/C=C/c1ccc(O)c(O)c1)c1ccccc1O` gave Ba/F3 V617F tox 84*, bCat nuc transl 11, IEC-6 tox 17 and BaF3 parental 40*.
Screening Cc1cc(N2CCN(Cc3cn(C)nc3-c3ccccc3F)CC2)cc(C)n1 returned Ba/F3 V617F tox 15, APP 5UTR inh 81*, bCat nuc transl 69*, MT stabilize HCS 21*, IEC-6 tox 28* and BaF3 parental 13.
O=C(CSCc1cc(=O)n2nc(C3CC3)sc2n1)Nc1ccccc1Cl was read as IEC-6 tox 3.
CC1CN2C(c3ccc(Cl)cc3)=CSC2=N1 (stereo not given) was read as IEC-6 tox 2.
Screening Cc1ccc(O)c(-c2cc(-c3cccc(Br)c3)n[nH]2)c1 returned Ba/F3 V617F tox -4, APP 5UTR inh -33, bCat nuc transl 0, MT stabilize HCS 18*, IEC-6 tox -9 and BaF3 parental 5.
Screening Cc1cc2c(cc1C)CN(c1ccccc1)C2 returned Ba/F3 V617F tox 1, bCat nuc transl -1, IEC-6 tox 1 and BaF3 parental 5.
CCCc1ccc(-c2cc(C(=O)N/N=C/c3ccc([N+](=O)[O-])o3)c3ccccc3n2)cc1 was read as Ba/F3 V617F tox 1, APP 5UTR inh -62, bCat nuc transl 229*, MT stabilize HCS 35*, IEC-6 tox 0 and BaF3 parental 10.
`CCOc1ccccc1CN(Cc1ccco1)S(=O)(=O)c1ccc(-n2cnnn2)c(OC)c1` gave Ba/F3 V617F tox 7, APP 5UTR inh 8, bCat nuc transl -1, MT stabilize HCS 41*, IEC-6 tox 5 and BaF3 parental 8.
`Cc1cc2ccccn2c1C(=O)c1cc([N+](=O)[O-])cc([N+](=O)[O-])c1` gave Ba/F3 V617F tox -3, APP 5UTR inh -34, bCat nuc transl -1, MT stabilize HCS 6, IEC-6 tox 3 and BaF3 parental -3.
CN(C)CC(CCC(CN(C)C)C(=O)c1ccccc1)C(=O)c1ccccc1 (stereo not given) was read as Ba/F3 V617F tox 99*, bCat nuc transl 0, IEC-6 tox 100* and BaF3 parental 104*.
For COCCNC(=S)N1CCC(C(=O)c2ccc(C)cc2)CC1 the results were IEC-6 tox 0.
Cn1c(/C=C/c2ccc(Br)cc2)nc2ccccc2c1=O was read as IEC-6 tox -3.
`CC(CNS(=O)(=O)c1ccc(Cl)cc1)n1cncn1` (stereo not given) gave IEC-6 tox -8.
For O=C1C(Cl)=C(NC(=O)c2ccccc2)C(=O)C(Cl)=C1NC(=O)c1ccccc1 the results were IEC-6 tox 100*.

Screens: PubChem, several laboratories
